Read-outs that look alike come from different tables or passages of the source.
Experiments:
Type in all cases: biochemical, Fischer 344 rats
[1] = test system: Complex II dependent oxygen consumption; conditions: log dose response; no observed differences across brain regions
Summary of the method: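 Brain regions dissected from 16-week male rats; mitochondria purified by differential centrifugation, nitrogen disruption at 1200 psi and Ficoll gradient. Wells got 2.5 or 5 μg protein, were spun 200 × g, and were overlaid with respiration buffer pH 7.2 at 37 °C. […] 5–6 rats/group; two-way ANOVA.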

Mitochondrial Complex I = Mitochondrial Complex I (Rattus norvegicus, UniProt P03889+Q641Y2); assay: Mitochondrial Complex I enzyme activity assay
[2] = test system: Complex I driven oxygen consumption; conditions: cortical mitochondria
Summary of the method: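 Cortical mitochondria were isolated by differential centrifugation, nitrogen bomb and Ficoll purification, then seeded on XF24 plates in respiration buffer (mannitol/sucrose/BSA/HEPES/MgCl/KH2PO4, pH 7.2, 37 °C). A modified protocol repeatedly measured O2 consumption in the same well after injecting low rotenone (10 fM, 10 pM, 10 nM; diluted in ethanol). 5–6 rats/group; two-way ANOVA with post hoc tests.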

Chain of Mitochondrial Complex I (Q641Y2 34-463): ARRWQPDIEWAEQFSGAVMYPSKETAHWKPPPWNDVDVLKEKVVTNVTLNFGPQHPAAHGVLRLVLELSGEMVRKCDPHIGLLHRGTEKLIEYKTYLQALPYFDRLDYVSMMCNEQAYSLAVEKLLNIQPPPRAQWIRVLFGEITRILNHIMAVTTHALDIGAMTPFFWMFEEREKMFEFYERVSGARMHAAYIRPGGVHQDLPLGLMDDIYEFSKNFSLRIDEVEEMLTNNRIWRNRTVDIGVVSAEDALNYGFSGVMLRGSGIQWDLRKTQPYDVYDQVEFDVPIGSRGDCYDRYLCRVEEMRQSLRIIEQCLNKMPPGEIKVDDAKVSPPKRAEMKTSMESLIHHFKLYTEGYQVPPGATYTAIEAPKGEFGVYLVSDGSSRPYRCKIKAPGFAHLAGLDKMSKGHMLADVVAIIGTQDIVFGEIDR
Chain of Mitochondrial Complex I (P03889 whole entry): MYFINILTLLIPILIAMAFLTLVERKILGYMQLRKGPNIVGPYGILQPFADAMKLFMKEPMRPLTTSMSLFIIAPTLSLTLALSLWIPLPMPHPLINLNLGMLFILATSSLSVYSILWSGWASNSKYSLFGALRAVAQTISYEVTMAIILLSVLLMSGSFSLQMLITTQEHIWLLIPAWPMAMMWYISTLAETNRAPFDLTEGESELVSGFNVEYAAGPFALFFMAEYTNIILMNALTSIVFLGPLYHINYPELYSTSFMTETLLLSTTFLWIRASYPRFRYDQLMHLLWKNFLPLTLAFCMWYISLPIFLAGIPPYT

Row | SMILES | effect on mitochondrial driven oxygen consumption (Complex II) [1] | IC50 (Mitochondrial Complex I) [nM] | effect on mitochondrial oxygen consumption ([2]; 10 pM rotenone, up to 8 min following exposure) | effect on mitochondrial oxygen consumption ([2]; 10 nM rotenone) | effect on mitochondrial oxygen consumption ([2]; 10 fM rotenone)
1 | O=C(O)CC(=O)O [malonate] | dose dependent decrease | – | – | – | –
2 | C=C(C)[C@H]1Cc2c(ccc3c2O[C@@H]2COc4cc(OC)c(OC)cc4[C@@H]2C3=O)O1 [rotenone] | – | 0.163 to 0.238 | did not result in any reduction in oxygen consumption | significant reduction in mitochondrial oxygen consumption immediately following exposure | no reduction in oxygen consumption
